Activity calls are given as the source filed them.
Tests used:
[1] = tested on: Influenza A virus; test: Antiviral activity against Influenza A virus (A/California/07/2009(H1N1)) infected in human A549 cells assessed as reduction in plaque area after 3 days post infection by crystal violet-staining based assay; format: functional, organism-based; conditions: A549, 72 h
In short: (§1)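 A549 monolayers were infected at 0.01 MOI for 1 h at 37 °C, then washed twice with PBS. Cells were overlaid with 1% agar DMEM containing compound, 2 µg/mL trypsin and 0.3% BSA. Two to three days post-infection, monolayers were fixed and stained with 0.1% crystal violet.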

[2] = tested on: Influenza A virus; test: Antiviral activity against Influenza A virus (A/Guangzhou/GIRD/07/2009 (H1N1)) infected in MDCK cells assessed as reduction in virus-induced cytopathic effect after 48 hrs by microscopic analysis; format: functional, organism-based
In short: (§2)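 MDCK monolayers (5×10^4 cells/well, grown 24 h) were rinsed twice, infected with 100 TCID50 virus for 2 h at 37 °C in 5% CO2, and the inoculum was removed. Two-fold serial compound dilutions in DMEM with 1.5 µg/mL trypsin were added and incubated 48 h at 34 °C. CPE percentage was scored by microscope and EC50 fitted by non-linear regression.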

[3] = tested on: Influenza A virus; test: Antiviral activity against Influenza A virus (A/WSN/33 (H1N1)) infected in MDCK cells assessed as reduction in virus-induced cytopathic effect after 48 hrs by microscopic analysis; format: functional, organism-based; conditions: A/WSN/1933(H1N1); in short: as §2
[4] = tested on: Influenza A virus; test: Antiviral activity against Influenza A virus (A/PR/8/34 (H1N1)) infected in MDCK cells assessed as reduction in virus-induced cytopathic effect after 48 hrs by microscopic analysis; format: functional, organism-based; conditions: A/Puerto Rico/8/1934(H1N1); in short: as §2
[5] = tested on: Influenza A virus; test: Antiviral activity against Influenza A virus (A/HK/68) by CCK-8 reagent based assay; format: functional, organism-based
[6] = tested on: H3N2 subtype; test: Antiviral activity against Influenza A virus (A/Aichi/2/68 (H3N2)) infected in MDCK cells assessed as reduction in virus-induced cytopathic effect after 48 hrs by microscopic analysis; format: functional, organism-based; conditions: A/Aichi/2/1968(H3N2); in short: as §2
[7] = molecular target: Hemagglutinin (Influenza A virus (strain A/Aichi/2/1968 H3N2), UniProt P03437); test: (§3) Inhibition of Influenza A virus A/Aichi/2/68 (H3N2) HA2-mediated hemolysis preincubated with virus for 30 mins followed by chicken red blood cells addition measured after 30 mins by spectrophotometric analysis; set-up: species or system Influenza A virus (A/Aichi/2/1968(H3N2))
In short: (§4)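 Virus (100 µL) was incubated with two-fold serial compound dilutions in PBS for 30 min at 37 °C. An equal volume of chicken red blood cells in citric acid-sodium citrate (pH 5.0) was added and incubated 30 min at 37 °C, then centrifuged at 400 × g. Supernatant absorbance was read at 540 nm, with mock-infected background subtracted. IC50 is the concentration giving 50% hemolysis inhibition. Two independent experiments were run.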

[8] = molecular target: Hemagglutinin (Influenza A virus (strain A/Aichi/2/1968 H3N2)) (UniProt P03437); test: as §3; conditions: Influenza A virus (A/Aichi/2/1968(H3N2)); in short: as §4
[9] = tested on: Influenza A virus; test: Antiviral activity against Influenza A virus (A/HK/68(H3N2)) infected in MDCK cells assessed as reduction in virus-induced cytopathic effect after 48 hrs by microscopic analysis; format: functional, organism-based; in short: as §2
[10] = Cytotoxicity against MDCK cells assessed as change in cell morphology after 48 hrs by microscopic analysis; format: cell-based, Canis lupus familiaris; conditions: dog
In short: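 MDCK monolayers (5×10^4 cells/well, 24 h) were rinsed twice with PBS and exposed to two-fold serial compound dilutions in DMEM for 48 h. Wells were examined by microscope. The concentration giving minimal change in cell morphology was taken as the minimum cytotoxic concentration (MCC).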

[11] = tested on: Influenza A virus; test: Antiviral activity against Influenza A virus (A/duck/Guangdong/1/1996 (H7N3)) infected in MDCK cells assessed as reduction in virus-induced cytopathic effect after 48 hrs by microscopic analysis; format: functional, organism-based; in short: as §2
[12] = tested on: Influenza A virus; test: Antiviral activity against Influenza A virus (A/PR/8/34 (H1N1)) infected in MDCK cells assessed as inhibition of virus yield dosed at -1 to 2 hrs post infection and measured after 24 hrs; format: functional, organism-based; conditions: A/Puerto Rico/8/1934(H1N1)
In short: (§5)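 Confluent MDCK cells were infected with 100 TCID50 virus and adsorbed 1 h at 4 °C (adsorption defined as -1 h), then washed. Compound at 10 µM was present only during the stated interval, then washed out with PBS. Cells were kept in medium with 1.5 µg/mL TPCK-trypsin at 37 °C. After 24 h, plates were freeze-thawed and supernatant yield was titrated by TCID50.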

[13] = tested on: Influenza A virus; test: Antiviral activity against Influenza A virus (A/WSN/33) by CCK-8 reagent based assay; format: functional, organism-based; conditions: A/WSN/1933(H1N1)
[14] = tested on: Influenza A virus; test: Antiviral activity against Influenza A virus (A/PR/8/34 (H1N1)) infected in MDCK cells assessed as inhibition of virus yield dosed at 0 to 2 hrs post infection and measured after 24 hrs; format: functional, organism-based; conditions: A/Puerto Rico/8/1934(H1N1); in short: as §5
[15] = molecular target: Hemagglutinin (Influenza A virus (A/Puerto Rico/8/1934(H1N1))) (UniProt P03452); test: Inhibition of Influenza A virus A/PR/8/34 HA2-mediated hemolysis preincubated with virus for 30 mins followed by chicken red blood cells addition measured after 30 mins by spectrophotometric analysis; in short: as §4
[16] = molecular target: Hemagglutinin (Influenza A virus (A/Puerto Rico/8/1934(H1N1))) (UniProt P03452); test: Inhibition of Influenza A virus A/PR/8/34 HA1 domain assessed as reduction in virus-induced aggregation of chicken erythrocytes at 0.75 to 1500 uM incubated for 1 hr with virus followed by transfer of compound-virus preparation to chicken erythrocytes solution measured after 40 mins
In short: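 Two-fold serial compound dilutions in PBS were mixed with an equal volume of virus and incubated 1 h. The mixture was added to an equal volume of fresh 0.5% chicken red blood cells in Alsever's solution. After 40 min at room temperature, erythrocyte aggregation was read visually.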

[17] = tested on: Influenza A virus; test: Antiviral activity against Influenza A virus (A/Texas/04/2009(H1N1)) infected in human A549 cells assessed as reduction in plaque area after 3 days post infection by crystal violet-staining based assay; format: functional, organism-based; conditions: A549, 72 h; in short: as §1
[18] = tested on: Influenza A virus; test: Antiviral activity against Influenza A virus (A/duck/HK/Y280/97 (H9N2)) infected in MDCK cells assessed as reduction in virus-induced cytopathic effect after 48 hrs by microscopic analysis; format: functional, organism-based; in short: as §2

Sequence of Hemagglutinin (Influenza A virus (A/Puerto Rico/8/1934(H1N1))) (P03452 whole entry, the tested form may be a part): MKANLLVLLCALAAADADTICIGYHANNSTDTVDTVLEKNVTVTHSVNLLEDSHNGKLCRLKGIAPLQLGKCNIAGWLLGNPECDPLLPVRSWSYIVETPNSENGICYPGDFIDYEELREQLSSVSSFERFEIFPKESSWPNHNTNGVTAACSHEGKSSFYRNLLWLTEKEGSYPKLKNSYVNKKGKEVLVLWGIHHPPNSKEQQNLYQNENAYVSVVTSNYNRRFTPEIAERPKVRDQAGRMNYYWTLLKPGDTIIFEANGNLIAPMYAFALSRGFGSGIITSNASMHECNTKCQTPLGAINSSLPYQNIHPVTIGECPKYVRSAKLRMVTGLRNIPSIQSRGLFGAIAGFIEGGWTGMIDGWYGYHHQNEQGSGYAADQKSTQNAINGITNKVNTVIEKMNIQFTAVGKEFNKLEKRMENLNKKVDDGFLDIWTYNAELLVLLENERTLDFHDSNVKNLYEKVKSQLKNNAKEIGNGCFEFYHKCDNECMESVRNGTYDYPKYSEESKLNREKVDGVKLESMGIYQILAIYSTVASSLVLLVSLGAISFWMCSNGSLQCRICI

C[C@@H]1C2CC(C[C@H]1NCc1sccc1C1CC1)C2(C)C (single isomer, unassigned)
EC50 [1]: 340 nM | EC50 [2]: 300 nM | EC50 [3]: 1480 nM | EC50 [4]: 2230 nM | Activity [5]: Active | EC50 [6]: 4550 nM | IC50 [7]: 1230 nM | inhibition [8]: Dose-dependent effect | EC50 [9]: 5380 nM | MCC at 48 h [10]: 25 µM | EC50 [11]: 4580 nM | inhibition [12]: Active | Activity [13]: Active | inhibition [14]: Active | inhibition [15]: Dose-dependent effect | inhibition [16]: inactive | EC50 [17]: 100 nM | EC50 [18]: 6790 nM

Source: ChEMBL document CHEMBL4130623, “Discovery of Highly Potent Pinanamine-Based Inhibitors against Amantadine- and Oseltamivir-Resistant Influenza A Viruses” (J Med Chem, 2018)
